# The source made the active and inactive calls. The calls are words filed in the database; no cut-off is given here.
# Experiments:
# MGC-803 = experiment: Cytotoxicity against human MGC803 cells after 48 hrs by MTT assay; assay type: functional, cell-based; settings: MGC-803, 48 h
# Method in brief: (§1)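 Cells grown in medium with 10% heat-inactivated FBS, 5% CO2, 37 °C. Compounds given in medium with 1% DMSO at 1.25–20 graded concentrations; 1% DMSO medium served as control. MTT (5 mg/mL) added, formazan dissolved in DMSO, absorbance read at 570/630 nm. Survival expressed relative to negative control. IC50 by Bliss method (n=5), at least three independent experiments, mean ± SD.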
# NCI-H460 = experiment: Cytotoxicity against human NCI-H460 cells after 48 hrs by MTT assay; assay type: functional, cell-based; settings: NCI-H460, 48 h; method in brief: as §1
# HepG2 [1] = experiment: Cytotoxicity against human HepG2 cells after 48 hrs by MTT assay; assay type: functional, cell-based; settings: HepG2, 48 h; method in brief: as §1
# HeLa = experiment: Cytotoxicity against human HeLa cells after 48 hrs by MTT assay; assay type: functional, cell-based; method in brief: as §1
# [2] = Cytotoxicity against human SMMC-7404 cells after 48 hrs by MTT assay; assay type: functional, cell-based; settings: SMMC-7404, 48 h; method in brief: as §1
# HUVEC = experiment: Cytotoxicity against human HUVEC cells after 48 hrs by MTT assay; assay type: cell-based; method in brief: as §1
# HepG2 [3] = experiment: Induction of apoptosis in human HepG2 cells assessed as early apoptotic cells at 10 uM after 12 hrs by flow cytometry (reference value: 2.1 %); assay type: functional
# Method in brief: (§2)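 HepG2 cells treated 12 h at 10 or 20 µM, with untreated control. Stained with annexin V-FITC plus PI for 30 min at 25 °C in the dark. Quadrant percentages read by flow cytometry.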
# HepG2 [4] = experiment: Induction of apoptosis in human HepG2 cells assessed as change in membrane integrity using acridine orange/ethidium bromide staining at 20 uM after 12 to 24 hrs by fluorescence microscopy; assay type: functional, cell-based
# Method in brief: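 HepG2 cells on coverslips treated with 20 µM in medium with 10% FBS for 12 or 24 h, with untreated 24 h control. Stained with AO/EB and examined by fluorescence microscopy: green = live, green-yellow = early apoptotic, orange = late apoptotic or necrotic.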
# HepG2 [5] = experiment: Induction of apoptosis in human HepG2 cells assessed as condensation of nucleus using hoechst staining at 20 uM after 12 to 24 hrs by fluorescence microscopy; assay type: functional, cell-based
# Method in brief: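 HepG2 cells on coverslips treated at 20 µM for 12 or 24 h, with untreated 24 h control. Fixed in 4% paraformaldehyde for 10 min, then stained with Hoechst 33258 for 5 min. Nuclei viewed by fluorescence microscopy at 350 nm excitation and 460 nm emission.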
# HepG2 [6] = experiment: Induction of apoptosis in human HepG2 cells assessed as change in morphology at 20 uM after 12 to 24 hrs using JC-1 staining by fluorescence microscopy; assay type: functional, cell-based
# Method in brief: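 HepG2 cells treated at 20 µM for 12 or 24 h, with untreated 24 h control. Incubated with JC-1 (5 µg/ml) at 37 °C for 20 min, rinsed in PBS. Green (515–545 nm) and red (570–600 nm) emission imaged by fluorescence microscopy; depolarization taken as a rise in green/red ratio.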
# HepG2 [7] = experiment: Induction of apoptosis in human HepG2 cells assessed as late apoptotic cells at 10 uM after 12 hrs by flow cytometry (reference value: 6.9 %); assay type: functional; method in brief: as §2
# HepG2 [8] = experiment: Induction of apoptosis in human HepG2 cells assessed as necrotic cells at 10 uM after 12 hrs by flow cytometry (reference value: 2.3 %); assay type: functional; method in brief: as §2
# HepG2 [9] = experiment: Induction of apoptosis in human HepG2 cells after 12 hrs by flow cytometry; assay type: functional, cell-based; method in brief: as §2
# HepG2 [10] = experiment: Induction of apoptosis in human HepG2 cells assessed as early apoptotic cells at 20 uM after 12 hrs by flow cytometry (reference value: 2.1 %); assay type: functional; method in brief: as §2
# HepG2 [11] = experiment: Induction of apoptosis in human HepG2 cells assessed as late apoptotic cells at 20 uM after 12 hrs by flow cytometry (reference value: 6.9 %); assay type: functional; method in brief: as §2
# HepG2 [12] = experiment: Induction of apoptosis in human HepG2 cells assessed as necrotic cells at 20 uM after 12 hrs by flow cytometry (reference value: 2.3 %); assay type: functional; method in brief: as §2
# HepG2 [13] = experiment: Cell cycle arrest in human HepG2 cells assessed as accumulation at G1 phase at 20 uM after 12 hrs using propidium iodide staining by flow cytometry (reference value: 41.51 %); assay type: functional
# HepG2 [14] = experiment: Cell cycle arrest in human HepG2 cells assessed as accumulation at G2 phase at 20 uM after 12 hrs using propidium iodide staining by flow cytometry (reference value: 6.20 %); assay type: functional
# HepG2 [15] = experiment: Cell cycle arrest in human HepG2 cells assessed as accumulation at S phase at 20 uM after 12 hrs using propidium iodide staining by flow cytometry (reference value: 52.28 %); assay type: functional
# HepG2 [16] = experiment: Cell cycle arrest in human HepG2 cells assessed as accumulation at G1 phase at 20 uM after 24 hrs using propidium iodide staining by flow cytometry (reference value: 41.51 %); assay type: functional
# HepG2 [17] = experiment: Cell cycle arrest in human HepG2 cells assessed as accumulation at G2 phase at 20 uM after 24 hrs using propidium iodide staining by flow cytometry (reference value: 6.20 %); assay type: functional
# HepG2 [18] = experiment: Cell cycle arrest in human HepG2 cells assessed as accumulation at S phase at 20 uM after 24 hrs using propidium iodide staining by flow cytometry (reference value: 52.28 %); assay type: functional
# HepG2 [19] = experiment: Induction of apoptosis in human HepG2 cells assessed as generation of intracellular ROS at 20 uM after 12 to 24 hrs by fluorescence microscopy; assay type: functional, cell-based
# Method in brief: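 HepG2 cells treated at 20 µM for 12 or 24 h, with untreated 24 h control. Loaded with 20 µM DCFH-DA in cell-free medium at 37 °C for 30 min in the dark, then washed in PBS. DCF fluorescence imaged by fluorescence microscopy at 485 nm excitation and 538 nm emission.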
# HepG2 [20] = experiment: Induction of apoptosis in human HepG2 cells assessed as caspase-3 expression at 20 uM by qRT-PCR analysis; assay type: functional, cell-based; settings: TDE = time-dependent effect
# Method in brief: (§3)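 Total RNA extracted from HepG2 cells […]. Transcripts quantified by real-time RT-PCR, with Ct values normalized to actin by the ΔCt method. Run in triplicate per group.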
# HepG2 [21] = experiment: Induction of apoptosis in human HepG2 cells assessed as caspase-8 expression at 20 uM by qRT-PCR analysis; assay type: functional, cell-based; settings: TDE = time-dependent effect; method in brief: as §3
# HepG2 [22] = experiment: Induction of apoptosis in human HepG2 cells assessed as increase in Bax level after 24 hrs by Western blot analysis; assay type: functional, cell-based
# Method in brief: (§4)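 HepG2 cells grown to 80–90% confluence, then kept 12 h in 0.1% FCS RPMI 1640. Exposed 24 h at 5, 10 or 20 µM. Cell extracts run on SDS-polyacrylamide gels, transferred to nitrocellulose and probed with primary antibodies against cytochrome c, Bax, Bcl-2, caspase-9, caspase-3 and cleaved PARP.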
# HepG2 [23] = experiment: Induction of apoptosis in human HepG2 cells assessed as decrease in Bcl-2 level after 24 hrs by Western blot analysis; assay type: functional, cell-based; method in brief: as §4
# HepG2 [24] = experiment: Induction of apoptosis in human HepG2 cells assessed as accumulation of cytochrome c in cytosol at 5 to 20 uM after 24 hrs by Western blot analysis; assay type: functional, cell-based; method in brief: as §4
# HepG2 [25] = experiment: Induction of apoptosis in human HepG2 cells assessed as increase in caspase-9 level at 5 to 20 uM after 24 hrs by Western blot analysis; assay type: functional, cell-based; method in brief: as §4
# HepG2 [26] = experiment: Induction of apoptosis in human HepG2 cells assessed as increase in caspase-3 level at 5 to 20 uM after 24 hrs by Western blot analysis; assay type: functional, cell-based; method in brief: as §4
smiles,measurement,setting,value
C[C@H]1[C@H](C)CC[C@]2(C(=O)Nc3cccc(F)c3)CC[C@]3(C)C(=CC(=O)[C@@H]4[C@@]5(C)C[C@@H](O)[C@H](O)[C@@](C)(CO)[C@@H]5CC[C@]43C)[C@H]12,IC50,MGC-803,14.3 µM
same,IC50,NCI-H460,23.6 µM
same,IC50,HepG2 [1],5.97 µM
same,IC50,HeLa,28.2 µM
same,IC50,[2],14.1 µM
same,IC50,HUVEC,> 100 µM
same,Activity,HepG2 [3],7.2%
same,Activity,HepG2 [4],Active
same,Activity,HepG2 [5],Active
same,Activity,HepG2 [6],Active
same,Activity,HepG2 [7],6.6%
same,Activity,HepG2 [8],2.2%
same,Activity,HepG2 [9],Dose-dependent effect
same,Activity,HepG2 [10],25%
same,Activity,HepG2 [11],9%
same,Activity,HepG2 [12],2.6%
same,Activity,HepG2 [13],55.29%
same,Activity,HepG2 [14],6.09%
same,Activity,HepG2 [15],38.62%
same,Activity,HepG2 [16],65.58%
same,Activity,HepG2 [17],5.56%
same,Activity,HepG2 [18],28.86%
same,Activity,HepG2 [19],Active
same,Activity,HepG2 [20],tde
same,Activity,HepG2 [21],tde
same,Activity,HepG2 [22],Dose-dependent effect
same,Activity,HepG2 [23],Dose-dependent effect
same,Activity,HepG2 [24],Active
same,Activity,HepG2 [25],Active
same,Activity,HepG2 [26],Active

# — ChEMBL document CHEMBL3352325, “Synthesis and biological evaluation of novel aniline-derived asiatic acid derivatives as potential anticancer agents” (Eur J Med Chem, 2014)
